Data published in ChEMBL document CHEMBL1123632, “Cardiotonic agents. 7. Inhibition of separated forms of cyclic nucleotide phosphodiesterase from guinea pig cardiac muscle by 4,5-dihydro-6-[4-(1H-imidazol-1-yl)phenyl]-3(2H)-pyridazinones and related compounds. Structure-activity relationships and correlation with in vivo positive inotropic …” (J Med Chem, 1987).

Legend:
Phosphodiesterase 3 [1] = target: T1, Phosphodiesterase 3 (Homo sapiens, UniProt Q14432+Q13370); experiment: Inhibition of cAMP PDE III enzyme in guinea pig at 1E-5M concentration; format: protein assay; conditions: Cavia porcellus; target entry is the homologue from another species
Phosphodiesterase 1 [2] = target: T2, Phosphodiesterase 1 (Homo sapiens, UniProt P54750+Q01064+Q14123); experiment: Inhibition of cAMP PDE I enzyme in guinea pig at 1E-5M concentration; format: protein assay; conditions: Cavia porcellus; target entry is the homologue from another species
Phosphodiesterase 1 [3] = target: T2, Phosphodiesterase 1; experiment: Inhibition of cGMP PDE I enzyme in guinea pig at 1E-4M concentration; format: protein assay; conditions: Cavia porcellus; target entry is the homologue from another species
[4] = target: T3, cGMP-dependent 3',5'-cyclic phosphodiesterase (Homo sapiens, UniProt O00408); experiment: Inhibition of cAMP PDE II enzyme in guinea pig at 1E-5M concentration; conditions: Cavia porcellus; target entry is the homologue from another species
Canis familiaris = species on record: Canis familiaris; experiment: Effective dose required to increase myocardial contractility in dog.; format: functional; conditions: Canis lupus familiaris, Myocardium
Summary of the method: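 Anesthetized mongrel dogs (either sex): pentobarbital 35 mg/kg iv, then 5 mg kg⁻¹ h⁻¹ infusion. After 30-min control, compound in saline or dilute HCl/NaOH diluted with saline given iv over 1 min, cumulative half-log doses (typically four to six), 10–30 min apart.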

[5] = target: T3, cGMP-dependent 3',5'-cyclic phosphodiesterase; experiment: Inhibition of cGMP PDE II enzyme in guinea pig at 1E-4M concentration; conditions: Cavia porcellus; target entry is the homologue from another species
Phosphodiesterase 1 [6] = target: T2, Phosphodiesterase 1; experiment: Inhibition of cGMP PDE I enzyme in guinea pig at 1E-5M concentration; format: protein assay; conditions: Cavia porcellus; target entry is the homologue from another species
Phosphodiesterase 3 [7] = target: T1, Phosphodiesterase 3; experiment: Inhibitory concentration against cAMP PDE III enzyme in guinea pig; format: protein assay, Cavia porcellus; conditions: target entry is the homologue from another species
[8] = target: T3, cGMP-dependent 3',5'-cyclic phosphodiesterase; experiment: Inhibitory concentration against cAMP PDE II enzyme in guinea pig; set-up: species or system Cavia porcellus; conditions: target entry is the homologue from another species
[9] = target: T3, cGMP-dependent 3',5'-cyclic phosphodiesterase; experiment: Inhibition of cGMP PDE II enzyme in guinea pig at 1E-5M concentration; conditions: Cavia porcellus; target entry is the homologue from another species
[10] = target: T3, cGMP-dependent 3',5'-cyclic phosphodiesterase; experiment: Inhibitory concentration against cGMP PDE II enzyme in guinea pig; set-up: species or system Cavia porcellus; conditions: target entry is the homologue from another species
Phosphodiesterase 3 [11] = target: T1, Phosphodiesterase 3; experiment: Inhibition of cAMP PDE III enzyme in guinea pig at 1E-4M concentration.; format: protein assay; conditions: Cavia porcellus; target entry is the homologue from another species
Phosphodiesterase 1 [12] = target: T2, Phosphodiesterase 1; experiment: Inhibition of cAMP PDE I enzyme in guinea pig at 1E-4M concentration.; format: protein assay; conditions: Cavia porcellus; target entry is the homologue from another species
[13] = Ratio of IC50 values for PDE III and PDE II.
PDE I (Cavia porcellus) [14] = experiment: Inhibitory concentration against cGMP PDE I enzyme in guinea pig
PDE II (Cavia porcellus) = experiment: Inhibition of cAMP PDE II enzyme in guinea pig at 1E-4M concentration.
PDE I (Cavia porcellus) [15] = experiment: Inhibitory concentration against cAMP PDE I enzyme in guinea pig
[16] = Ratio of IC50 values for PDE III and PDE I.

T3 sequence (O00408 whole entry): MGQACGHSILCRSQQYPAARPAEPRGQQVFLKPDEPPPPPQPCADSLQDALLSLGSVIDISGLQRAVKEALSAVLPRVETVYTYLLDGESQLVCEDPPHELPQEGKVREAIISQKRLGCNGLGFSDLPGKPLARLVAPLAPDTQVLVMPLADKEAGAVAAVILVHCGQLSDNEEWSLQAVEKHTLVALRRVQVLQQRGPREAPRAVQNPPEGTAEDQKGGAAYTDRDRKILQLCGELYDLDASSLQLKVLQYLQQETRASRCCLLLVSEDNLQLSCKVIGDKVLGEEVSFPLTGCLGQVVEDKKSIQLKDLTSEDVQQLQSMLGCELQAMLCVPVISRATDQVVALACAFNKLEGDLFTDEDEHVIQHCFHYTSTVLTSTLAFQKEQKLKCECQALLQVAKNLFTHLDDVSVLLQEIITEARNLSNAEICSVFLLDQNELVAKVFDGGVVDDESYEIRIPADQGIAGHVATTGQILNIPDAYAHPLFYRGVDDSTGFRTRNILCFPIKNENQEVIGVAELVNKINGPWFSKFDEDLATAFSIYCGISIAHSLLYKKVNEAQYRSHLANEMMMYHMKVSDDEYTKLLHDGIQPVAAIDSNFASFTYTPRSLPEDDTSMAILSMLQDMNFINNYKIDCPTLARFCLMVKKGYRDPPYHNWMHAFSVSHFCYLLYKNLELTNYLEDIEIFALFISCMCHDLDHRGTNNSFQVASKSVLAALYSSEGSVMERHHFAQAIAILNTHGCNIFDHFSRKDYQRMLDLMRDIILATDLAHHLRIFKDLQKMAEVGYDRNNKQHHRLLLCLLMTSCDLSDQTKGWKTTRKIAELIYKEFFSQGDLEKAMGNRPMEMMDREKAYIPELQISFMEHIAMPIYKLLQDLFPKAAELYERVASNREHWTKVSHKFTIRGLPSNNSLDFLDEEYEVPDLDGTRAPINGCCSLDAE

Row | Compound | inhibition (Phosphodiesterase 3 [1]) [%] | inhibition (Phosphodiesterase 1 [2]) [%] | inhibition (Phosphodiesterase 1 [3]) [%] | inhibition [4] [%] | inhibition [5] [%] | inhibition (Phosphodiesterase 1 [6]) [%] | IC50 (Phosphodiesterase 3 [7]) [µM] | IC50 [8] [µM] | inhibition [9] [%] | IC50 [10] [µM] | inhibition (Phosphodiesterase 3 [11]) [%] | inhibition (Phosphodiesterase 1 [12]) [%] | Ratio [13] | IC50 (PDE I (Cavia porcellus) [14]) [µM] | inhibition (PDE II (Cavia porcellus)) [%] | IC50 (PDE I (Cavia porcellus) [15]) [µM] | Ratio [16] | ED50 (Canis familiaris) [mg/kg]
1 | O=C1CCC(c2ccc(-n3cnc4c3CCCC4)cc2)=NN1 | 60 | 8 | 37 | 20 | 69 | 7 | 1.1 | 49 | 22 | 39 | 87 | 38 | – | – | – | – | – | 0.064
2 | Oc1ccc(-c2ccc(-n3cnc4c3CCCC4)cc2)nn1 | – | 30 | 56 | – | – | 27 | – | – | – | – | – | 52 | – | – | – | – | – | –
3 | CCc1nc(C)c(Br)n1-c1ccc(-c2ccc(O)nn2)cc1 | – | 20 | – | – | – | – | – | – | – | – | – | 64 | – | – | – | – | – | –
4 | CC(=O)OCCN1N=C(c2ccc(-n3ccnc3)cc2)CCC1=O | 16 | 1 | – | 23 | – | 5 | – | – | 11 | – | – | – | – | – | – | – | – | –
5 | CN1N=C(c2ccc(-n3ccnc3)cc2)CCC1=O | 13 | 1 | 26 | 5 | 32 | 3 | 110 | 370 | 1 | 280 | 47 | 22 | 297 | > 1000 | 33 | > 1000 | – | 1
6 | O=C1CCC(c2cccc(-n3ccnc3)c2)=NN1 | 28 | 6 | 8 | 10 | 28 | 3 | 40 | 330 | 10 | 340 | 65 | 9 | 121 | > 1000 | 21 | 930 | 43 | 0.3
7 | CC1CC(=O)NN=C1c1ccc(-n2cnc3c2CCCC3)cc1 (stereo unspecified) [TETRAHYDROBENXIMIDAZOLE] | 64 | 13 | 54 | 21 | 68 | 17 | 0.15 | 46 | 21 | 43 | 90 | 57 | 3.2 | 85 | 65 | 75 | 2 | 0.025
8 | Cc1[nH]c(=O)c(C#N)cc1-c1ccncc1 [MILRINONE] | – | – | – | – | – | – | – | – | – | – | – | – | – | – | – | – | – | 0.037
9 | Cc1cc(O)nnc1-c1ccc(-n2ccnc2)cc1 | 26 | 0 | 14 | 4 | 39 | 4 | 50 | – | 8 | – | 64 | 24 | – | – | – | – | – | 1.1
10 | O=C1CCC(c2ccc(-n3cccc3)cc2)=NN1 | 68 | 0 | – | 20 | – | 13 | – | – | 21 | – | – | – | – | – | – | – | – | –
11 | O=C1NN=C(c2ccc(-n3ccnc3)cc2)C2CCCCC12 (stereo unspecified) | 8 | 1 | 16 | 14 | 44 | 2 | 220 | 150 | 8 | 130 | 34 | 22 | – | – | – | – | – | 1
12 | Cn1nc(-c2ccc(-n3ccnc3)cc2)ccc1=O | 20 | 1 | – | 16 | – | 9 | – | – | 12 | – | – | – | – | – | – | – | – | –
13 | CCc1nc(C)cn1-c1ccc(C2=NNC(=O)CC2)cc1 | 59 | 9 | 53 | 14 | 44 | 7 | 3.5 | 170 | 9 | 92 | 76 | 51 | – | – | – | – | – | 0.1
14 | Oc1ccc(-c2ccc(-c3ncc[nH]3)cc2)nn1 | 51 | 8 | 23 | 10 | 41 | 10 | 12 | 190 | 7 | 180 | 69 | 18 | – | – | – | – | – | 0.017
15 | O=C1CCC(c2ccc(NC3=NCCN3)cc2)=NN1 | 58 | 33 | – | 28 | – | 33 | – | – | 16 | – | – | – | – | – | – | – | – | –
16 | O=C1CCC(c2ccc(-n3cnc(CO)c3)cc2)=NN1 | 59 | 1 | 9 | 6 | 23 | – | 4.1 | 480 | 5 | 350 | 68 | 9 | – | – | – | – | – | 0.034
17 | Cc1csc(Nc2ccc(C3=NNC(=O)CC3)cc2)n1 | 58 | 7 | – | 23 | – | 2 | – | – | 23 | – | – | – | – | – | – | – | – | –
18 | O=C1CCC(c2ccc(-n3cccn3)cc2)=NN1 | – | 12 | – | 27 | – | 15 | – | – | 27 | – | – | – | – | – | – | – | – | –

Second part, led by results:

Row | inhibition (Phosphodiesterase 3 [1]) [%] | inhibition (Phosphodiesterase 1 [2]) [%] | inhibition (Phosphodiesterase 1 [3]) [%] | inhibition [4] [%] | inhibition [5] [%] | inhibition (Phosphodiesterase 1 [6]) [%] | IC50 (Phosphodiesterase 3 [7]) [µM] | IC50 [8] [µM] | inhibition [9] [%] | IC50 [10] [µM] | inhibition (Phosphodiesterase 3 [11]) [%] | inhibition (Phosphodiesterase 1 [12]) [%] | Ratio [13] | IC50 (PDE I (Cavia porcellus) [14]) [µM] | inhibition (PDE II (Cavia porcellus)) [%] | IC50 (PDE I (Cavia porcellus) [15]) [µM] | Ratio [16] | Compound | ED50 (Canis familiaris) [mg/kg]
19 | 57 | 7 | – | 10 | – | 13 | – | – | 12 | – | – | – | – | – | – | – | – | CSc1nccn1-c1ccc(C2=NNC(=O)CC2)cc1 | –
20 | 47 | 2 | – | 17 | – | 5 | – | – | 6 | – | – | – | – | – | – | – | – | CC1(C)CC(=O)NN=C1c1ccc(-n2ccnc2)cc1 | –
21 | 70 | 29 | – | 25 | – | 20 | – | – | 21 | – | – | – | – | – | – | – | – | O=C1CCC(c2ccc(-n3cnnc3)cc2)=NN1 | –
22 | – | – | – | – | – | – | – | 210 | – | 170 | – | – | – | – | – | – | – | Cc1cc(=O)[nH]nc1-c1ccc(-n2ccnc2)cc1 | –
23 | 66 | 9 | 36 | 24 | 70 | 9 | 1.2 | 42 | 24 | 34 | 88 | 25 | 28.5 | 220 | 67 | 280 | 4.3 | O=C1CCC(c2ccc(-n3cnc4ccccc43)cc2)=NN1 | 0.1
24 | 18 | 1 | 8 | 5 | 40 | 1 | 74 | 100 | 13 | 71 | 54 | 2 | 740 | > 1000 | 35 | > 1000 | – | CCC1CC(=O)NN=C1c1ccc(-n2ccnc2)cc1 (stereo unspecified) | 1
25 | 21 | 6 | – | 20 | – | 4 | – | – | 12 | – | – | – | – | – | – | – | – | NNC(=O)c1cc(-c2ccc(-n3ccnc3)cc2)nnc1O | –
26 | 58 | 18 | – | 31 | – | 20 | – | – | 33 | – | – | – | – | – | – | – | – | O=C1CCC(c2ccc(NC3=NCCS3)cc2)=NN1 | –
27 | 24 | 11 | – | 18 | – | 16 | – | – | 15 | – | – | – | – | – | – | – | – | NC(=O)c1cc(-c2ccc(-n3ccnc3)cc2)nnc1O | –
28 | 54 | 3 | 12 | 9 | 31 | 6 | – | – | 4 | – | 68 | 26 | – | – | 36 | – | – | O=C1CCC(c2ccc(NC3=NCCO3)cc2)=NN1 | –
29 | 47 | 1 | 33 | 22 | 70 | 13 | – | – | 18 | – | 79 | 39 | – | – | 70 | – | – | O=C1CCC(c2ccc(-n3ccnc3)cc2)=NN1Cc1ccccc1 | –
30 | 27 | 7 | – | 22 | – | 2 | – | – | 13 | – | – | – | – | – | – | – | – | CC1(C)CC(c2ccc(-n3ccnc3)cc2)=NNC1=O | –
31 | 86 | 21 | – | 37 | – | 20 | – | – | 29 | – | – | – | – | – | – | – | – | O=C1CCC(c2ccc(-c3nn[nH]n3)cc2)=NN1 | –
